Assay results taken from ChEMBL document CHEMBL1125604, “Synthesis and antitumor evaluations of symmetrically and unsymmetrically substituted 1,4-bis[(aminoalkyl)amino]anthracene-9,10-diones and 1,4-bis[(aminoalkyl)amino]-5,8-dihydroxyanthracene-9,10-diones” (J Med Chem, 1991).
≈ marks a conversion by molar mass, not a printed value.

Legend:
[1] = tested on: L1210; test: The compound was tested for its antitumor activity against L1210 cells; type: functional; settings: Mus musculus, read-out: ID50 (the source's name)
[2] = tested on: Mus musculus; test: At 12.5 mg/kg dose CDF1 mice were injected ip on (1,5,9) days after tumor transplantation to evaluate mean survival time; type: functional; settings: route intraperitoneal
Procedure, shortened: (§1)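 CDF1 mice were inoculated ip with 10^6 murine leukemia cells on day 0. Drug was given ip starting 24 h later, on the day schedule listed in each line. Mice were checked daily for toxicity and survival, and day of death was recorded over a 60-day study. The result is reported as mean survival time of treated mice divided by that of controls, ×100.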

[3] = tested on: Mus musculus; test: At 6.25 mg/kg dose CDF1 mice were injected ip on (1,5,9) days after tumor transplantation to evaluate mean survival time; type: functional; settings: route intraperitoneal; procedure, shortened: as §1
[4] = tested on: Mus musculus; test: At 25 mg/kg dose CDF1 mice were injected ip on (1,5,9) days after tumor transplantation to evaluate mean survival time; type: functional; settings: route intraperitoneal; procedure, shortened: as §1
[5] = organism: Homo sapiens; test: Inhibition of cellular growth was evaluated in vitro against human colon carcinoma subline resistant to DOXO (LOVO/DOXO).; type: functional, organism-based
Procedure, shortened: (§2)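 LOVO and LOVO/DOXO cells were grown at 37 °C under 5% CO2 in Ham's F12 with 20% fetal calf serum. They were plated at 2.5 × 10³ cells/dish and exposed continuously to drug for 144 h. Growth inhibition was read by MTT assay, and the ID50 (drug concentration giving 50% inhibition of growth versus control) was derived.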

[6] = organism: Homo sapiens; test: Inhibition of cellular growth was evaluated in vitro against human colon carcinoma LOVO; type: functional; procedure, shortened: as §2
[7] = tested on: Mus musculus; test: At 12.5 mg/kg dose CDF1 mice were injected ip on (1) days after tumor transplantation to evaluate mean survival time; type: functional; settings: route intraperitoneal; procedure, shortened: as §1
[8] = tested on: Mus musculus; test: At 25 mg/kg dose CDF1 mice were injected ip on (1) days after tumor transplantation to evaluate mean survival time; type: functional; settings: route intraperitoneal; procedure, shortened: as §1
[9] = tested on: Mus musculus; test: At 50 mg/kg dose CDF1 mice were injected ip on 1 day after tumor transplantation to evaluate mean survival time; type: functional; settings: route intraperitoneal; procedure, shortened: as §1
[10] = organism: Homo sapiens; test: Inhibition of cellular growth was evaluated in vitro against human colon carcinoma LOVO.; type: functional, organism-based; procedure, shortened: as §2
[11] = tested on: Mus musculus; test: At 50 mg/kg dose CDF1 mice were injected ip on (1,5,9) days after tumor transplantation to evaluate mean survival time; type: functional; settings: route intraperitoneal; procedure, shortened: as §1
[12] = tested on: Mus musculus; test: At 5 mg/kg dose CDF1 mice were injected ip on (1,5) days after tumor transplantation to evaluate mean survival time; type: functional; settings: route intraperitoneal; procedure, shortened: as §1
[13] = tested on: Mus musculus; test: At 25 mg/kg dose CDF1 mice were injected ip on (1,5) days after tumor transplantation to evaluate mean survival time; type: functional; settings: route intraperitoneal; procedure, shortened: as §1
[14] = tested on: Mus musculus; test: At 50 mg/kg dose CDF1 mice were injected ip on (1,5) days after tumor transplantation to evaluate mean survival time; type: functional; settings: route intraperitoneal; procedure, shortened: as §1

Q: For `CN(C)CCNc1ccc(NCCNCCO)c2c1C(=O)c1c(O)ccc(O)c1C2=O`, which IC50 [1] is on record?
A: 0.00017 µg/mL (≈ 0.000397 µM)

Q: What about the T/C [2] of the same compound?
A: 187%

Q: And the T/C [3]?
A: 188%

Q: What about the T/C [4] of the same compound?
A: 244%

Q: What about the IC50 [5] of the same compound?
A: 0.024 µg/mL (≈ 0.056 µM)

Q: And the IC50 [6]?
A: 1 ng/mL (≈ 0.00233 µM)

Q: For `CN(C)CCN(C)c1ccc(N(C)CCN(C)C)c2c1C(=O)c1ccccc1C2=O`, which IC50 [1] is on record?
A: 4.6 µg/mL (≈ 11.3 µM)

Q: And the T/C [7]?
A: 103%

Q: And the T/C [8]?
A: 100%

Q: What about the T/C [9] of the same compound?
A: 95%

Q: With `O=C1c2c(O)ccc(O)c2C(=O)c2c(NCCNCCO)ccc(NCCNCCO)c21` [MITOXANTRONE] as the compound, how does the IC50 [10] read?
A: 0.0055 µg/mL (≈ 0.0124 µM)

Q: What about the IC50 [5] of the same compound?
A: 0.274 µg/mL (≈ 0.616 µM)

Q: Which results are given for `O=C1c2ccccc2C(=O)c2c(NCCNCCO)ccc(NCCNCCO)c21` [AMETANTRONE]?
A: IC50 [1]: 0.01 µg/mL (≈ 0.0242 µM); T/C [2]: 177%; T/C [11]: 146%; T/C [4]: 252%; IC50 [10]: 0.283 µg/mL (≈ 0.685 µM); IC50 [5]: 44.8 µg/mL (≈ 109 µM)

Q: Which results are given for `CN(C)CCNc1ccc(NCCNCCO)c2c1C(=O)c1ccccc1C2=O`?
A: IC50 [1]: 0.0038 µg/mL (≈ 0.00958 µM); T/C [11]: 145%; T/C [4]: 148%

Q: `NCCCCNc1ccc(NCCNCCO)c2c1C(=O)c1c(O)ccc(O)c1C2=O` was tested. Which IC50 [1] did it give?
A: 0.0007 µg/mL (≈ 0.00163 µM)

Q: And the T/C [12]?
A: 138%

Q: `CN(C)CCNc1ccc(NCCN)c2c1C(=O)c1ccccc1C2=O` was tested. Which IC50 [1] did it give?
A: 0.03 µg/mL (≈ 0.0851 µM)

Q: And the T/C [2]?
A: 129%

Q: And the T/C [11]?
A: 180%

Q: And the T/C [4]?
A: 150%

Q: Which results are given for `O=C1c2ccccc2C(=O)c2c(NC3CC3)ccc(NC3CC3)c21`?
A: IC50 [1]: > 10 µg/mL; T/C [2]: 112%; T/C [3]: 100%; T/C [4]: 107%

Q: Which results are given for `CN(C)CCNc1ccc(NCCCCN)c2c1C(=O)c1ccccc1C2=O`?
A: IC50 [1]: 0.0045 µg/mL (≈ 0.0118 µM); T/C [2]: 113%; T/C [13]: 111%; T/C [14]: 64%

Q: What does the source list for `COc1cccc2c1C(=O)c1c(O)c3c(c(O)c1C2=O)C[C@@](O)(C(=O)CO)C[C@@H]3O[C@H]1C[C@H](N)[C@H](O)[C@H](C)O1` [DOXORUBICIN]?
A: IC50 [10]: 0.0247 µg/mL (≈ 0.0454 µM); IC50 [5]: 3.84 µg/mL (≈ 7.07 µM)

Q: `CN(C)CCNc1ccc(N(C)CCN(C)C)c2c1C(=O)c1ccccc1C2=O` was tested. Which IC50 [1] did it give?
A: 0.5 µg/mL (≈ 1.27 µM)

Q: And the T/C [13]?
A: 108%

Q: What about the T/C [11] of the same compound?
A: 127%
